High-throughput results as filed in PubChem BioAssay.
The list is not random: actives were taken first. Their share in the collection is about 2.6%.
Rev-erbA mod – modulates human Rev-erb alpha binding to DNA. P20393. Rev-erbα–FITC-DNA binding, fluorescence polarization, 90 min. activity, % at 10 µM. 0.79% of 370,000 active. AID 1259318;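 active = activity above about 14%, limit read from the data; passing the limit was not always enough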;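 also: 0% = DMSO wells with 35 nM protein and 100% = DMSO wells with 750 nM protein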
Target sequence (P20393 whole entry, looked up): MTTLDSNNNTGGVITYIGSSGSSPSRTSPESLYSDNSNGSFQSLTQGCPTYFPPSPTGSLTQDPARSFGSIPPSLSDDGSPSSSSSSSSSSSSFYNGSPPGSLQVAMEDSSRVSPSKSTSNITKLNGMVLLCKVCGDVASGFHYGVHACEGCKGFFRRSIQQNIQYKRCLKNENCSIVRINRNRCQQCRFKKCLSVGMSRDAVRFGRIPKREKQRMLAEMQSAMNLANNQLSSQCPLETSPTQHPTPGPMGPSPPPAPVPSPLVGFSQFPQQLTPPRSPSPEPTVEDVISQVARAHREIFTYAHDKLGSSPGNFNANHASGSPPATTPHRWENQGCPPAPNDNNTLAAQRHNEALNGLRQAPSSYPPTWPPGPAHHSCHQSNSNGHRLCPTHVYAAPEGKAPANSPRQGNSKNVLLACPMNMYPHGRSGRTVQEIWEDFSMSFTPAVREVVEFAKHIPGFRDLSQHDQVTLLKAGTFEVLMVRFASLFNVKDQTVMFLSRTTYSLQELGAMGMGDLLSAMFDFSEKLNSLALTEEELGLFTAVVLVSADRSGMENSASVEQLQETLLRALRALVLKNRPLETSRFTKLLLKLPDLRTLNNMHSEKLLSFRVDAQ
PG9 binder – PG9 antibody binding by small molecule | TR-FRET gp120-PG9 antibody binding | inhibition, % at 6.7 µM | 0.43% of 360,000 active | AID 624416; in the data active = inhibition above about 8.5%
NR2E3 ag-1 – agonists of human NR2E3 nuclear receptor; CHO-S Gal4-NCOR/VP16-NR2E3 two-hybrid, luciferase; 0.35% of 360,000 active; inhibition of corepressor binding, % at 3.98 µM;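 active = inhibition above the mean of all tested compounds plus 3 SD, cut at about 70% in these data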;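 also: 0% = DMSO with NR2E3 transfected cells and 100% = cells lacking NR2E3 construct; higher means lower luciferase signal from less NR2E3 corepressor binding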
rCAG binder – binds r(CAG) RNA repeats; r(CAG) RNA repeat, TO-PRO-1 dye displacement fluorescence; inhibition, % at 3 µM; 1.3% of 370,000 active; AID 651821;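 active = inhibition above the plate cutoff, the mean of all test compounds on that plate plus 3 SD, cut at about 35% in these data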;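 also: 0% = DMSO alone and 100% = 100 µM mitoxantrone as full dye displacement; higher means more dye released from RNA so lower well fluorescence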
NR2E3 ag-2 – activates human photoreceptor nuclear receptor NR2E3; Q9Y5X4; GST-NR2E3/biotin-RetCOR TR-FRET, 1536-well; inhibition of corepressor binding, % at 4.78 µM; 0.12% of 320,000 active; AID 2300;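 active = percent inhibition above the cutoff of mean plus 3 SD of all tested compounds, set per screening campaign, cut at about 20% in these data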;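 also: 0% = DMSO wells and 100% = biotin wells as full block of FRET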
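Material: NR2E3–RetCOR corepressor complex / Incubation: Compound–protein incubation for 5 h at 4 °C / Dosing: compound at 4.8 µM, single dose / Detection: time-resolved FRET / Benchmarks: high control biotin, low control 0.6% DMSO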
PG9 bind confirm – PG9 antibody binding, confirmed; shares compounds with PG9 binder; TR-FRET PG9 antibody binding, biochemical; inhibition, % at 6.7 µM; 90% of 1,500 active; AID 651571; in the data active = inhibition above about 9%
PGV04 counter – PGV04 control antibody binding, counter-screen; AID 651604; TR-FRET PGV04 antibody-gp120 binding, biochemical; 95% of 1,500 active; inhibition, % at 6.7 µM; shares compounds with PG9 binder; in the data active = inhibition above about 9.5%
PG9 bind DR – small molecules binding HIV-1 gp120 antibody PG9; shares compounds with PG9 binder; TR-FRET PG9 antibody-gp120 binding inhibition; IC50, µM; 95 tested, under 10 active; in the data active = IC50 below about 10 µM
PGV04 DR counter – binds control antibody PGV04 in PG9 counter-screen | AID 651937 | shares compounds with PG9 binder | TR-FRET binding to control antibody PGV04 | 20% of 95 active | IC50, µM
PG126 binding DR – counter-screen for PG9 binders: binding to control antibody PG126; shares compounds with PG9 binder; TR-FRET binding to antibody PG126, counterscreen; IC50, µM; 20% of 95 active; AID 651939
Active calls of the source: *; i = inactive; x = not tested or not shown. Rule as the data show it, unless noted: active = IC50 below about 9 µM; inactive = the rest.

SMILES	Rev-erbA mod	PG9 binder	NR2E3 ag-1	rCAG binder	NR2E3 ag-2	PG9 bind confirm	PGV04 counter	others
Cc1cc(=O)n2c(C(=O)Nc3ccc(C(=O)OC(C)C)cc3)c(C(=O)Nc3ccccc3)sc2n1	18	12*	-18	11	9	22*	31*
COc1ccc(C)cc1NC(=O)COC(=O)c1ccc2c(c1)OCO2	8	24*	9	2	-1	24*	28*
CC(=O)OC1CCC2C3CCc4cc(OP(=O)(N5CC5)N5CC5)ccc4C3CCC12C (stereo not given)	-4	-2	9	5	x	x	x
C[C@@H]1CN([C@H](C)CO)C(=O)CCCn2cc(nn2)CO[C@H]1CN(C)C(=O)Nc1ccc2c(c1)OCCO2	1	1	15	-1	x	x	x
CCCCN(C(=O)CSc1nc2ccccc2n1CC)C1CCS(=O)(=O)C1 (stereo not given)	-1	3	6	-1	0	x	x
CSCCC(Nc1ncnc2ccc(Br)cc12)C(=O)O (stereo not given)	2	13*	3	1	13	20*	20*
CCc1cccc(CC)c1NC(=O)Cn1c(-c2ccccc2Cl)nc2ccccc21	1	17*	-33	-2	7	19*	25*
COc1ccc(C(=O)CSc2nc(N)nc(SC)c2C#N)cc1	8	21*	-4	5	3	23*	28*
C[C@]12C=CC(=O)C=C1CCC1C3C[C@@H](O)[C@](O)(C(=O)CO)[C@@]3(C)C[C@H](O)[C@@]12F (stereo not given in full)	0	x	x	x	x	x	x
COc1ccccc1C1C(C(=O)c2cc3ccccc3o2)=C(O)C(=O)N1CCN(C)C (stereo not given)	2	13*	6	1	18	24*	34*
CSc1ccc(C=NNc2ccc(S(=O)(=O)Nc3ccccc3C(=O)O)cc2[N+](=O)[O-])cc1	9	4	-18	17	x	x	x
CC(C)[C@H](NC(=O)c1cccc(CN(Cc2ccccc2)C(=O)/C=C/c2ccccc2)c1)C(=O)O	-4	0	-9	18	1	x	x
CCn1cnc2sc(C(=O)Nc3ccccc3OC)c(C)c2c1=O	3	53*	6	-1	-113	46*	65*
Cc1nc2ccccc2nc1CSc1nncs1	-1	9.8*	-7	2	3	6	7
Cc1ccc(NC(=O)Cn2c(=O)c3cccn3c3ccccc32)cc1	11	21*	-2	3	11	19*	27*
Cc1cccc2cc(C#N)c(SCC(=O)NNC(=O)Cc3ccccc3)nc12	13	17*	12	1	2	35*	28*
CCC(C)n1ncn(-c2ccc(N3CCN(c4ccc(OC[C@H]5CO[C@](Cn6cncn6)(c6ccc(Cl)cc6Cl)O5)cc4)CC3)cc2)c1=O (stereo not given in full)	4	x	x	x	x	x	x
C=CCCC1CN(Cc2ccc(OC)cc2)S(=O)(=O)c2c(Oc3cc(C)c(C)c(C)c3)cccc2O1 (stereo not given)	-6	1	x	8	x	x	x
O=C(NC(Cc1cn(Cc2ccccc2)cn1)C(=O)O)OCC1c2ccccc2-c2ccccc21 (stereo not given)	x	x	7	x	x	x	x
CC(C)(CO)C(O)C(=O)NCCC(=O)NCCSSCCNC(=O)CCNC(=O)C(O)C(C)(C)CO (stereo not given)	-2	x	x	x	x	x	x
CCn1c(=S)[nH]c2c(c1=O)C(C)(C)Cc1ccccc1-2	-4	24*	0	-2	x	14*	12*	PG9 bind DR=>67;PGV04 DR counter=i;PG126 binding DR=i
O=C1N/C(=N\c2ccccn2)SC1Cc1ccc(Cl)cc1 (stereo not given)	13	9.3*	2	0	5	17*	29*
CCCCOc1cccc(C2C(C(=O)c3ccc(C)o3)=C(O)C(=O)N2Cc2ccco2)c1 (stereo not given)	-1	2	22	20	x	x	x
